Experimental data: ChEMBL document CHEMBL1143838, “Candida albicans and Candida dubliniensis respond differently to echinocandin antifungal agents in vitro” (2007)
Converted amounts (≈) assume the structure as drawn. *1 amine or outer side, *2 acyl side, *3 side chain or, on linkers, in order; H or OH if unused. Where a SMILES comes first, the peptide text is derived from it. Bridges are numbered along the chain shown (N, C = ends). [ ]: non-standard residue; d: D form. The star is where a group is joined. hTyr(3S-OH,4S-OH,3'-OSO3H) = N[C@H](C(=O)O)[C@H](O)[C@@H](O)c1ccc(O)c(OS(=O)(=O)O)c1; Orn(4R-OH,5R-OH) = O=C([C@H](C[C@@H](O)[C@@H](O)N[*:3])N[*:1])[*:2]; Pro(3S-OH,4S-Me) = C[C@H]1CN[C@H](C(=O)O)[C@H]1O; X1 = CCCCCOc1ccc(-c2cc(-c3ccc(C(=O)*)cc3)no2)cc1; Gln(3R-OH) = NC(=O)C[C@@H](O)[C@H](N)C(=O)O; Hyp = O=C(O)[C@@H]1C[C@@H](O)CN1

Experiments:
Format in all cases: functional
[1] = tested on: Candida albicans; test: Antifungal activity against Candida albicans SC5314 after 24 hrs by EUCAST test; conditions: SC5314, 24 h
Method in brief: (§1)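 EUCAST broth microdilution with aqueous doubling dilutions of drug. Inoculum grown overnight at 30°C in NGY, then added to MOPS-buffered RPMI 1640 with 2% glucose at an initial 10^5 yeasts/ml. Incubated 35°C for 24 h. MICs taken from triplicate spectrophotometric dose-response data as 50% and 80% growth-reduction endpoints.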

[2] = tested on: Candida albicans; test: Antifungal activity against Candida albicans Y109 after 24 hrs by CLSI M27-A test
Method in brief: (§2)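 CLSI M27-A broth microdilution with aqueous doubling dilutions of drug. Inoculum grown overnight at 30°C in NGY medium, then added to MOPS-buffered RPMI 1640 at an initial 10^3 yeasts/ml. Incubated 35°C for 24 h. MIC read visually as the lowest concentration giving a marked decrease in visible growth; paradoxical or trailing growth noted.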

[3] = tested on: Candida parapsilosis; test: Antifungal activity against Candida parapsilosis ATCC 22019 after 24 hrs by CLSI M27-A test; conditions: Lodderomyces parapsilosis, ATCC 22019, 24 h
Method in brief: (§3)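 Broth microdilution with echinocandins as aqueous doubling dilutions. Yeasts were grown overnight at 30°C in NGY and seeded at 10^3 yeasts/ml initial concentration in MOPS-buffered RPMI 1640, then incubated at 35°C for 24 h. The MIC was read visually as the lowest concentration giving a marked decrease in visible growth; paradoxical or trailing growth was noted.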

[4] = tested on: Candida dubliniensis; test: Antifungal activity against Candida dubliniensis SCS65875C after 24 hrs by CLSI M27-A test; method in brief: as §3
[5] = tested on: Candida dubliniensis; test: Antifungal activity against Candida dubliniensis SCS17154969-2 after 24 hrs by EUCAST test
Method in brief: (§4)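 Yeasts were grown overnight at 30°C in NGY, then inoculated at 10^5 yeasts/ml initial concentration into MOPS-buffered RPMI 1640 with 2% glucose containing aqueous doubling dilutions of drug. Plates were held at 35°C for 24 h. MICs came from triplicate spectrophotometric dose-response data at 50% and 80% growth-reduction endpoints. Trailing meant a >100-fold gap between these endpoints; paradoxical meant regrowth ≥5% above the curve minimum.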

[6] = tested on: Candida albicans; test: Antifungal activity against Candida albicans T28 after 24 hrs by CLSI M27-A test; method in brief: as §2
[7] = tested on: Candida dubliniensis; test: Antifungal activity against Candida dubliniensis IK after 24 hrs by EUCAST test; method in brief: as §4
[8] = tested on: Candida albicans; test: Antifungal activity against Candida albicans T26 after 24 hrs by CLSI M27-A test; method in brief: as §2
[9] = tested on: Candida albicans; test: Antifungal activity against Candida albicans SCS67023C after 24 hrs by EUCAST test; method in brief: as §1
[10] = tested on: Candida dubliniensis; test: Antifungal activity against Candida dubliniensis AMCC after 24 hrs by EUCAST test; method in brief: as §1
[11] = tested on: Candida albicans; test: Antifungal activity against Candida albicans T32 after 24 hrs by CLSI M27-A test; method in brief: as §2
[12] = tested on: Candida albicans; test: Antifungal activity against Candida albicans T25 after 24 hrs by EUCAST test; method in brief: as §1
[13] = tested on: Candida albicans; test: Antifungal activity against Candida albicans JIMS132203 after 24 hrs by EUCAST test; method in brief: as §1
[14] = tested on: Candida dubliniensis; test: Antifungal activity against Candida dubliniensis ST after 24 hrs by EUCAST test; method in brief: as §4
[15] = tested on: Candida dubliniensis; test: Antifungal activity against Candida dubliniensis SCS59662 after 24 hrs by EUCAST test; method in brief: as §4
[16] = tested on: Candida dubliniensis; test: Antifungal activity against Candida dubliniensis SCS59662 after 24 hrs by CLSI M27-A test; method in brief: as §3
[17] = tested on: Candida albicans; test: Antifungal activity against Candida albicans JIMS101103 after 24 hrs by EUCAST test; method in brief: as §1
[18] = tested on: Candida dubliniensis; test: Antifungal activity against Candida dubliniensis AMCC after 24 hrs by CLSI M27-A test; method in brief: as §2
[19] = tested on: Candida dubliniensis; test: Antifungal activity against Candida dubliniensis J930936 after 24 hrs by CLSI M27-A test; method in brief: as §3
[20] = tested on: Candida albicans; test: Antifungal activity against Candida albicans T32 after 24 hrs by EUCAST test; method in brief: as §1
[21] = tested on: Candida parapsilosis; test: Antifungal activity against Candida parapsilosis ATCC 22019 after 24 hrs by EUCAST test; conditions: Lodderomyces parapsilosis, ATCC 22019, 24 h; method in brief: as §4
[22] = tested on: Candida dubliniensis; test: Antifungal activity against Candida dubliniensis 75/043 after 24 hrs by CLSI M27-A test; method in brief: as §2
[23] = tested on: Candida dubliniensis; test: Antifungal activity against Candida dubliniensis KR after 24 hrs by EUCAST test; method in brief: as §4
[24] = tested on: Candida albicans; test: Antifungal activity against Candida albicans NR4 after 24 hrs by CLSI M27-A test; method in brief: as §2
[25] = tested on: Candida dubliniensis; test: Antifungal activity against Candida dubliniensis 81/060 after 24 hrs by EUCAST test; method in brief: as §1
[26] = tested on: Candida albicans; test: Antifungal activity against Candida albicans JIMS132203 after 24 hrs by CLSI M27-A test; method in brief: as §2
[27] = tested on: Candida albicans; test: Antifungal activity against Candida albicans HK04M102095 after 24 hrs by EUCAST test; method in brief: as §1
[28] = tested on: Candida albicans; test: Antifungal activity against Candida albicans B06-341 after 24 hrs by CLSI M27-A test; method in brief: as §2
[29] = tested on: Candida dubliniensis; test: Antifungal activity against Candida dubliniensis Leic875 after 24 hrs by EUCAST test; method in brief: as §4
[30] = tested on: Candida albicans; test: Antifungal activity against Candida albicans B06-341 after 24 hrs by EUCAST test; method in brief: as §1
[31] = tested on: Candida dubliniensis; test: Antifungal activity against Candida dubliniensis 90/033 after 24 hrs by EUCAST test; method in brief: as §1
[32] = tested on: Candida albicans; test: Antifungal activity against Candida albicans NR2 after 24 hrs by CLSI M27-A test; method in brief: as §2
[33] = tested on: Candida dubliniensis; test: Antifungal activity against Candida dubliniensis 75/043 after 24 hrs by EUCAST test; method in brief: as §1
[34] = tested on: Candida dubliniensis; test: Antifungal activity against Candida dubliniensis KR after 24 hrs by CLSI M27-A test; method in brief: as §3
[35] = tested on: Candida albicans; test: Antifungal activity against Candida albicans T28 after 24 hrs by EUCAST test; method in brief: as §1
[36] = tested on: Candida albicans; test: Antifungal activity against Candida albicans SCS140136P after 24 hrs by CLSI M27-A test; method in brief: as §2
[37] = tested on: Candida dubliniensis; test: Antifungal activity against Candida dubliniensis FS after 24 hrs by EUCAST test; method in brief: as §4
[38] = tested on: Candida albicans; test: Antifungal activity against Candida albicans AM2003/0083 after 24 hrs by CLSI M27-A test; method in brief: as §2
[39] = tested on: Candida dubliniensis; test: Antifungal activity against Candida dubliniensis Leic952 after 24 hrs by CLSI M27-A test; method in brief: as §3
[40] = tested on: Candida dubliniensis; test: Antifungal activity against Candida dubliniensis B71507 after 24 hrs by EUCAST test; method in brief: as §4
[41] = tested on: Candida dubliniensis; test: Antifungal activity against Candida dubliniensis B71507 after 24 hrs by CLSI M27-A test; method in brief: as §3
[42] = tested on: Candida albicans; test: Antifungal activity against Candida albicans NCPF6525 after 24 hrs by CLSI M27-A test; method in brief: as §2
[43] = tested on: Candida albicans; test: Antifungal activity against Candida albicans SCS140136P after 24 hrs by EUCAST test; method in brief: as §1
[44] = tested on: Candida dubliniensis; test: Antifungal activity against Candida dubliniensis J931021 after 24 hrs by EUCAST test; method in brief: as §4
[45] = tested on: Candida dubliniensis; test: Antifungal activity against Candida dubliniensis SCS17154969-1 after 24 hrs by CLSI M27-A test; method in brief: as §3
[46] = tested on: Candida dubliniensis; test: Antifungal activity against Candida dubliniensis Leic952 after 24 hrs by EUCAST test; method in brief: as §4
[47] = tested on: Candida albicans; test: Antifungal activity against Candida albicans NR3 after 24 hrs by CLSI M27-A test; method in brief: as §2
[48] = tested on: Candida dubliniensis; test: Antifungal activity against Candida dubliniensis SCS17154969-1 after 24 hrs by EUCAST test; method in brief: as §4

MIC50 [1]: ≤ 0.032 µg/mL
MIC50 [2]: 0.25 µg/mL (≈ 0.197 µM)
MIC50 [3]: 0.25 µg/mL (≈ 0.197 µM)
MIC50 [4]: ≤ 0.032 µg/mL
MIC50 [5]: 0.063 µg/mL (≈ 0.0496 µM)
MIC50 [6]: ≤ 0.032 µg/mL
MIC50 [7]: ≤ 0.032 µg/mL
MIC50 [8]: 1 µg/mL (≈ 0.787 µM)
MIC50 [9]: ≤ 0.032 µg/mL
MIC50 [10]: ≤ 0.032 µg/mL
MIC50 [11]: ≤ 0.032 µg/mL
MIC50 [12]: 1 µg/mL (≈ 0.787 µM)
MIC50 [13]: ≤ 0.032 µg/mL
MIC50 [14]: 0.063 µg/mL (≈ 0.0496 µM)
MIC50 [15]: ≤ 0.032 µg/mL
MIC50 [16]: ≤ 0.032 µg/mL
MIC50 [17]: ≤ 0.032 µg/mL
MIC50 [18]: ≤ 0.032 µg/mL
MIC50 [19]: ≤ 0.032 µg/mL
MIC50 [20]: ≤ 0.032 µg/mL
MIC50 [21]: 0.5 µg/mL (≈ 0.394 µM)
MIC50 [22]: ≤ 0.032 µg/mL
MIC50 [23]: ≤ 0.032 µg/mL
MIC50 [24]: 0.25 µg/mL (≈ 0.197 µM)
MIC50 [25]: ≤ 0.032 µg/mL
MIC50 [26]: ≤ 0.032 µg/mL
MIC50 [27]: ≤ 0.032 µg/mL
MIC50 [28]: ≤ 0.032 µg/mL
MIC50 [29]: ≤ 0.032 µg/mL
MIC50 [30]: ≤ 0.032 µg/mL
MIC50 [31]: 0.063 µg/mL (≈ 0.0496 µM)
MIC50 [32]: 0.25 µg/mL (≈ 0.197 µM)
MIC50 [33]: ≤ 0.032 µg/mL
MIC50 [34]: ≤ 0.032 µg/mL
MIC50 [35]: ≤ 0.032 µg/mL
MIC50 [36]: ≤ 0.032 µg/mL
MIC50 [37]: 0.063 µg/mL (≈ 0.0496 µM)
MIC50 [38]: ≤ 0.032 µg/mL
MIC50 [39]: ≤ 0.032 µg/mL
MIC50 [40]: 0.063 µg/mL (≈ 0.0496 µM)
MIC50 [41]: ≤ 0.032 µg/mL
MIC50 [42]: ≤ 0.032 µg/mL
MIC50 [43]: ≤ 0.032 µg/mL
MIC50 [44]: 0.063 µg/mL (≈ 0.0496 µM)
MIC50 [45]: ≤ 0.032 µg/mL
MIC50 [46]: 0.063 µg/mL (≈ 0.0496 µM)
MIC50 [47]: 1 µg/mL (≈ 0.787 µM)
MIC50 [48]: 0.063 µg/mL (≈ 0.0496 µM)
SMILES: CCCCCOc1ccc(-c2cc(-c3ccc(C(=O)N[C@H]4C[C@@H](O)[C@@H](O)NC(=O)[C@@H]5[C@@H](O)[C@@H](C)CN5C(=O)[C@H]([C@H](O)CC(N)=O)NC(=O)[C@H]([C@H](O)[C@@H](O)c5ccc(O)c(OS(=O)(=O)O)c5)NC(=O)[C@@H]5C[C@@H](O)CN5C(=O)[C@H]([C@@H](C)O)NC4=O)cc3)no2)cc1 [MICAFUNGIN] (X1-[Orn(4R-OH,5R-OH)]T[Hyp][hTyr(3S-OH,4S-OH,3'-OSO3H)][Gln(3R-OH)][Pro(3S-OH,4S-Me)]; lactam 1-C)
